The record followed here is ChEMBL document CHEMBL4049434, “Radiolabeled Dibenzodiazepinone-Type Antagonists Give Evidence of Dualsteric Binding at the M2 Muscarinic Acetylcholine Receptor” (J Med Chem, 2017).

Assay [1] has as its target T1, Muscarinic acetylcholine receptor M2 (Homo sapiens, UniProt P08172).
T1 sequence (P08172 whole entry): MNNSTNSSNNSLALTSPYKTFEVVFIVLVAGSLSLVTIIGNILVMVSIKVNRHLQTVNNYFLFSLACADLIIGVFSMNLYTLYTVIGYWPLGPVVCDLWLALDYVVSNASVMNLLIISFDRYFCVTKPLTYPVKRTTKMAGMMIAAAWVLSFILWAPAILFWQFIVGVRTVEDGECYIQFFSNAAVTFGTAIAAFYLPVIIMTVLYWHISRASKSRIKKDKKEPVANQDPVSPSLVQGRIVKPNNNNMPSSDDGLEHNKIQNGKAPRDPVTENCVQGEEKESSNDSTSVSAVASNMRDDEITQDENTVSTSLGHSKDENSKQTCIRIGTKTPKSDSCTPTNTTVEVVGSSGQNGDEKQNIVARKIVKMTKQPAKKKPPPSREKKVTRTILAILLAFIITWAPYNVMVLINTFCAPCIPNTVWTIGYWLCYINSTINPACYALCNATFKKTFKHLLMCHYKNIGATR
As to the kind of experiment: Binding affinity to human muscarinic acetylcholine receptor M2 expressed in CHOK9 cell homogenate assessed as saturation binding after 2 hrs by liquid scintillation counting assay.

Assay [2] concerns the target T1, Muscarinic acetylcholine receptor M2. As to the kind of experiment: Binding affinity to human muscarinic acetylcholine receptor M2 expressed in live adherent CHOK9 cells after 2 hrs by liquid scintillation counting assay. The assay is classed as cell-based. A digest of the protocol:
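Live adherent CHO-hM2 cells in L15 medium with 1% BSA, 23 ± 1 °C, 2 h incubation. Competition at 2 nM radioligand; additional 4, 8, 15 and 30 nM in W84 experiments. […] Saturation data fitted one-site; competition by four-parameter logistic fits; at least three experiments in triplicate.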

Assay [3] shares this target. As to the kind of experiment: Binding affinity to human muscarinic acetylcholine receptor M2 expressed in CHOK9 cell homogenate after 2 hrs by liquid scintillation counting assay. To be noted: read-out: Kd(app). A digest of the protocol: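 CHO-hM2 cell homogenates (25–30 μg protein/well) in L15 medium with 1% BSA, 23 ± 1 °C, 2 h with tritiated dimeric radioligand. Competition used 0.5 nM radioligand; additional 0.4, 1, 2 and 4 nM in W84 experiments. […] Four-parameter logistic fits; at least three experiments in triplicate.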

The target is the same in assay [4]. The assay can be described thus: Displacement of [3H]NMS from human muscarinic acetylcholine receptor M2 expressed in CHOK9 cells after 3 hrs by liquid scintillation counting assay. The assay is classed as cell-based. The following applies: read-out: Ki. In general terms: In a radioligand displacement assay an active substance lowers the binding of a labelled ligand.

The target is the same in assay [5]. The assay can be described thus: Displacement of [3H]NMS from human muscarinic acetylcholine receptor M2 expressed in CHO cells after 2 hrs. It is filed as cell-based.
The target is the same in assay [6]. The assay can be described thus: Displacement of [3H]Dimethyl-W84 from human muscarinic acetylcholine receptor M2 expressed in CHO cells after 2 hrs. It is filed as cell-based.
Assay [7] shares this target. The assay can be described thus: Displacement of [3H]UR-AP060 from human muscarinic acetylcholine receptor M2 expressed in CHOK9 cell homogenate after 3 hrs by liquid scintillation counting assay.
Assay [8] has the same target. The assay can be described thus: Displacement of [3H]UNSW-MK259 from human muscarinic acetylcholine receptor M2 expressed in CHOK9 cells after 3 hrs by liquid scintillation counting assay. It is filed as cell-based.
Assay [9] has the same target. As to the kind of experiment: Ratio of binding affinity to human muscarinic acetylcholine receptor M2 expressed in CHOK9 cells assessed as dissociation rate constant to binding affinity to human muscarinic acetylcholine receptor M2 expressed in CHOK9 cells assessed as association rate constant. It is filed as cell-based.
Assay [10] has the same target. The assay can be described thus: Binding affinity to human muscarinic acetylcholine receptor M2 expressed in CHOK9 cell suspension after 2 hrs by liquid scintillation counting assay. To be noted: read-out: Kd(app).
Assay [11] has the same target. The assay can be described thus: Binding affinity to human muscarinic acetylcholine receptor M2 expressed in live adherent CHOK9 cells assessed as saturation binding after 2 hrs by liquid scintillation counting assay.
Assay [12] deals with T2, Muscarinic acetylcholine receptor M4 (Homo sapiens, UniProt P08173).
T2 sequence (P08173 whole entry): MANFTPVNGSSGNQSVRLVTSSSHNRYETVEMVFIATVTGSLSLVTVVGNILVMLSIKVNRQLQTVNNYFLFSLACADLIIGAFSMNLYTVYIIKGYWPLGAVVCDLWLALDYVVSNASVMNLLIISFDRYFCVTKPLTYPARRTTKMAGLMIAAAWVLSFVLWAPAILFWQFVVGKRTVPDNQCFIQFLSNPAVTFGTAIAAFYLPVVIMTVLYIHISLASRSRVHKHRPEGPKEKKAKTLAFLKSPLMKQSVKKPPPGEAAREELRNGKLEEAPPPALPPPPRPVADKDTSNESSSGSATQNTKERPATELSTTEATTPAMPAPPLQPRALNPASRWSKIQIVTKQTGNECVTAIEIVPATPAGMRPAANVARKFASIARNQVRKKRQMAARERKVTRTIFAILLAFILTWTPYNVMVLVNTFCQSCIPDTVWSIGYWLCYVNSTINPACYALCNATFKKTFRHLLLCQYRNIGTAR
The assay can be described thus: Binding affinity to human muscarinic acetylcholine receptor M4 expressed in CHOK9 cells after 2 hrs by liquid scintillation counting assay. It is filed as cell-based.

In general, Ki refers to a dissociation constant, usually derived from enzyme kinetics or from competition with a known ligand. Take `O=C(O)C(F)(F)F.O=C(O)C(F)(F)F.O=C(O)C(F)(F)F.O=C(O)C(F)(F)F.[3H]CC([3H])C(=O)NC1CN(CCCCC2CCN(CC(=O)N3c4ccccc4NC(=O)c4ccccc43)CC2)CCN(CCCCC2CCN(CC(=O)N3c4ccccc4NC(=O)c4ccccc43)CC2)C1` (configuration not stated): the values for the Kd in assay [1], in assay [2] and in assay [3] were 4.6 nM, 8.4 nM and 3 to 4.6 nM, respectively. In addition, the Ki in assay [4] amounted to 0.71 nM.

On to `C[N+](C)(CCCCCC[N+](C)(C)CCCN1C(=O)c2ccccc2C1=O)CCCN1C(=O)c2ccccc2C1=O`, for which the Ki was 31.6 nM in [5], 31.6 nM in [6], 1070 nM in assay [7] and 39.8 nM in [8]. For the same compound, the values for the Kb in assay [7] (read-out: pA2 (converted)) and in [8] (read-out: pA2 (converted)) were 263 nM and 155 nM, respectively.

As for `O=C(O)C(F)(F)F.O=C(O)C(F)(F)F.O=C(O)C(F)(F)F.O=C(O)C(F)(F)F.[3H]CC([3H])C(=O)NCc1cc(C(=O)NCCNC(=O)CCc2cn(CCCCC3CCN(CC(=O)N4c5ccccc5NC(=O)c5ccccc54)CC3)cn2)cc(C(=O)NCCNC(=O)CCc2cn(CCCCC3CCN(CC(=O)N4c5ccccc5NC(=O)c5ccccc54)CC3)cn2)c1` (configuration not stated), the Kd in [9] was 0.2 nM; in [2], 0.91 nM; in assay [3] it was 0.22 to 0.24 nM; in assay [10] it was 0.31 nM; in assay [11], 0.31 nM; in [12], 0.67 nM. The inhibition constant Ki in assay [4] came to 0.41 nM.
